Measurements reported in ChEMBL document CHEMBL3045304, “Sesquiterpene lactones with potential use as natural herbicide models. 2. guaianolides” (2000).
The source made the active and inactive calls. No cut-off for these calls is given here.

Columns and labels:
Allium cepa [1] = experiment: Inhibition of germination of Allium cepa cv. Valenciana (onion) at 0.1 mM or 1 mM after 5 days relative to untreated control; assay type: functional
Triticum aestivum [2] = experiment: Inhibition of root length of Triticum aestivum cv. Cortex (wheat) at 0.1 mM or 1 mM after 5 days relative to untreated control; assay type: functional
Summary of the method: (§1)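 Wheat: 10 seeds per dish on filter paper with 5 mL test solution, 5 days in the dark at 25 °C, 10 replicates per concentration. Stock test solutions were 10^-3 or 10^-4 M in 10 mM MES, with lower levels made by dilution, all at pH 6.0. Parallel controls were run. Output is % difference from control.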

Triticum aestivum [3] = experiment: Inhibition of hypocotyl length of Triticum aestivum cv. Cortex (wheat) at 0.1 mM or 1 mM after 5 days relative to untreated control; assay type: functional; summary of the method: as §1
Triticum aestivum [4] = experiment: Inhibition of germination of Triticum aestivum cv. Cortex (wheat) at 0.1 mM or 1 mM after 5 days relative to untreated control; assay type: functional; summary of the method: as §1
Solanum lycopersicum [5] = experiment: Inhibition of hypocotyl length of Solanum lycopersicum cv. Tres Cantos (tomato) at 0.1 mM or 1 mM after 5 days relative to untreated control; assay type: functional
Summary of the method: (§2)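 Lettuce and tomato seeds, 25 per dish on filter paper, received 5 mL test solution. Incubation was 5 days in the dark at 25 °C, with four replicates per concentration. Solutions were made at 10^-3 or 10^-4 M in 10 mM MES, diluted serially, and adjusted to pH 6.0. Parallel controls were run. Results are % difference from control.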

Solanum lycopersicum [6] = experiment: Inhibition of root length of Solanum lycopersicum cv. Tres Cantos (tomato) at 0.1 mM or 1 mM after 5 days relative to untreated control; assay type: functional; summary of the method: as §2
Lepidium sativum [7] = experiment: Inhibition of hypocotyl length of Lepidium sativum at 0.1 mM or 1 mM after 5 days relative to untreated control; assay type: functional
Allium cepa [8] = experiment: Inhibition of root length of Allium cepa cv. Valenciana (onion) at 0.1 mM or 1 mM after 5 days relative to untreated control; assay type: functional
Triticum aestivum [9] = experiment: Stimulation of hypocotyl length of Triticum aestivum cv. Cortex (wheat) at 0.1 mM or 1 mM after 5 days relative to untreated control; assay type: functional; summary of the method: as §1
Allium cepa [10] = experiment: Stimulation of germination of Allium cepa cv. Valenciana (onion) at 0.1 mM or 1 mM after 5 days relative to untreated control; assay type: functional
Triticum aestivum [11] = experiment: Stimulation of root length of Triticum aestivum cv. Cortex (wheat) at 0.1 mM or 1 mM after 5 days relative to untreated control; assay type: functional; summary of the method: as §1
Solanum lycopersicum [12] = experiment: Inhibition of germination of Solanum lycopersicum cv. Tres Cantos (tomato) at 0.1 mM or 1 mM after 5 days relative to untreated control; assay type: functional; summary of the method: as §2
Lactuca sativa [13] = experiment: Inhibition of hypocotyl length of Lactuca sativa cv. Roman (lettuce) at 0.1 mM or 1 mM after 5 days relative to untreated control; assay type: functional; summary of the method: as §2
Lactuca sativa [14] = experiment: Inhibition of root length of Lactuca sativa cv. Roman (lettuce) at 0.1 mM or 1 mM after 5 days relative to untreated control; assay type: functional; summary of the method: as §2
Lactuca sativa [15] = experiment: Inhibition of germination of Lactuca sativa cv. Roman (lettuce) at 0.1 mM or 1 mM after 5 days relative to untreated control; assay type: functional; summary of the method: as §2
Triticum aestivum [16] = experiment: Stimulation of germination of Triticum aestivum cv. Cortex (wheat) at 0.1 mM or 1 mM after 5 days relative to untreated control; assay type: functional; summary of the method: as §1
Solanum lycopersicum [17] = experiment: Stimulation of hypocotyl length of Solanum lycopersicum cv. Tres Cantos (tomato) at 0.1 mM or 1 mM after 5 days relative to untreated control; assay type: functional; summary of the method: as §2
Solanum lycopersicum [18] = experiment: Stimulation of root length of Solanum lycopersicum cv. Tres Cantos (tomato) at 0.1 mM or 1 mM after 5 days relative to untreated control; assay type: functional; summary of the method: as §2
Solanum lycopersicum [19] = experiment: Stimulation of germination of Solanum lycopersicum cv. Tres Cantos (tomato) at 0.1 mM or 1 mM after 5 days relative to untreated control; assay type: functional; summary of the method: as §2
Lepidium sativum [20] = experiment: Stimulation of hypocotyl length of Lepidium sativum at 0.1 mM or 1 mM after 5 days relative to untreated control; assay type: functional
Lepidium sativum [21] = experiment: Stimulation of root length of Lepidium sativum at 0.1 mM or 1 mM after 5 days relative to untreated control; assay type: functional
Lactuca sativa [22] = experiment: Stimulation of root length of Lactuca sativa cv. Roman (lettuce) at 0.1 mM or 1 mM after 5 days relative to untreated control; assay type: functional; summary of the method: as §2
Lactuca sativa [23] = experiment: Stimulation of hypocotyl length of Lactuca sativa cv. Roman (lettuce) at 0.1 mM or 1 mM after 5 days relative to untreated control; assay type: functional; summary of the method: as §2
Lactuca sativa [24] = experiment: Stimulation of germination of Lactuca sativa cv. Roman (lettuce) at 0.1 mM or 1 mM after 5 days relative to untreated control; assay type: functional; summary of the method: as §2
Lepidium sativum [25] = experiment: Inhibition of root length of Lepidium sativum at 0.1 mM or 1 mM after 4 days relative to untreated control
Lepidium sativum [26] = experiment: Inhibition of germination of Lepidium sativum at 0.1 mM or 1 mM after 4 days relative to untreated control
Allium cepa [27] = experiment: Stimulation of root length of Allium cepa cv. Valenciana (onion) at 0.1 mM or 1 mM after 7 days relative to untreated control
Allium cepa [28] = experiment: Inhibition of hypocotyl length of Allium cepa cv. Valenciana (onion) at 0.1 mM or 1 mM after 7 days relative to untreated control
Allium cepa [29] = experiment: Stimulation of hypocotyl length of Allium cepa cv. Valenciana (onion) at 0.1 mM or 1 mM after 7 days relative to untreated control

C=C1CC[C@H]2[C@H](C)C(=O)O[C@@H]2[C@@]2(O)C(=C)[C@H](O)C[C@@H]12
inhibition (Allium cepa [1]): inactive
inhibition (Triticum aestivum [2]): inactive
inhibition (INH) (Triticum aestivum [3]): 20%
inhibition (Triticum aestivum [4]): inactive
inhibition (Solanum lycopersicum [5]): inactive
inhibition (Solanum lycopersicum [6]): inactive
inhibition (Lepidium sativum [7]): inactive
inhibition (Allium cepa [8]): inactive
Activity (Triticum aestivum [9]): 20%
Activity (Allium cepa [10]): inactive
Activity (Triticum aestivum [11]): inactive
inhibition (Solanum lycopersicum [12]): inactive
inhibition (INH) (Lactuca sativa [13]): 20%
inhibition (INH) (Lactuca sativa [14]): <20%
inhibition (Lactuca sativa [15]): inactive
Activity (Triticum aestivum [16]): inactive
Activity (Solanum lycopersicum [17]): inactive
Activity (Solanum lycopersicum [18]): inactive
Activity (Solanum lycopersicum [19]): inactive
Activity (Lepidium sativum [20]): inactive
Activity (Lepidium sativum [21]): inactive
Activity (Lactuca sativa [22]): <20%
Activity (Lactuca sativa [23]): 20%
Activity (Lactuca sativa [24]): inactive
inhibition (Lepidium sativum [25]): inactive
Activity (Lepidium sativum [26]): inactive
inhibition (Lepidium sativum [26]): inactive
Activity (Allium cepa [27]): inactive
inhibition (Allium cepa [28]): inactive
Activity (Allium cepa [29]): inactive
